Here are results for four compounds from PMC4857762 (Journal of pharmaceutical sciences, 2016).

Data set [1] addresses pepsin (Sus scrofa, UniProt P00791). The data set can be described thus: Hydrolysis in pH 1.2 SGF with pepsin. Conditions: 37 °C, stable = no decrease in area by HPLC after 2 h. The class given is in vitro ADME.
In data set [2] the test system is pancreatin. The data set can be described thus: Hydrolysis in buffers / SIF with pancreatin. Type of data set: in vitro ADME.
Data set [3] relates to Caco-2 cell homogenates. The data set can be described thus: Hydrolysis in Caco-2 cell homogenates. Type of data set: in vitro ADME, Human. Conditions: Caco-2 Cell homogenates (pH 6.0), 500 μg/mL protein, 37 °C.
Data set [4] has as its system HepG2 cell homogenates. The data set can be described thus: Hydrolysis in HepG2 cell homogenates. The class given is in vitro ADME, human. The settings on record: HepG2 Cell homogenates (pH 6.0), 500 μg/mL protein, 37 °C.
For data set [5], the target named is T1, hPEPT1 (Homo sapiens, UniProt P46059).
T1 sequence (P46059 1-708): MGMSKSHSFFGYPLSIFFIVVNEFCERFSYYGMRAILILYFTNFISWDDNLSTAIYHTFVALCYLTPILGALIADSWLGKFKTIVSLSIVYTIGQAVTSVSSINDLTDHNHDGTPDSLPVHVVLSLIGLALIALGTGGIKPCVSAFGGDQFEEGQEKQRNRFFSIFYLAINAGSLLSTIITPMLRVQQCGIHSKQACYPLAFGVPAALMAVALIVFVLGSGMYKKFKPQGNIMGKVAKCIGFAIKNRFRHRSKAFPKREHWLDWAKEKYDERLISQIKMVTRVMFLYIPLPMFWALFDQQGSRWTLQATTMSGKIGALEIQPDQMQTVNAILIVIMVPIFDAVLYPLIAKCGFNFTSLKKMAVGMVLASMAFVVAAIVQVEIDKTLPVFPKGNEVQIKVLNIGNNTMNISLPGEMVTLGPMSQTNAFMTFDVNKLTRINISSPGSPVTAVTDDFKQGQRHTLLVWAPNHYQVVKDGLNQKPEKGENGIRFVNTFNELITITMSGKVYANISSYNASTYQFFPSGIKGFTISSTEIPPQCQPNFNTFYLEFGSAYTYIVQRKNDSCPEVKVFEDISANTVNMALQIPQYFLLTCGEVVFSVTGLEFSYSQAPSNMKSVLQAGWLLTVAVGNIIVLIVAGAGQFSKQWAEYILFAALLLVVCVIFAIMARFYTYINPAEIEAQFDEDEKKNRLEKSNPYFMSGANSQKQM
As to the kind of experiment: Uptake in Xenopus laevis oocytes expressing hPEPT1. The settings on record: 50 μM, pH 6.0, 30 min, room temperature. Type of data set: cell-based. The method, boiled down:
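Oocytes injected with hPEPT1 cRNA, with water-injected oocytes as controls. Uptake at room temperature, pH 6.0, in modified Barth's solution (96 mM NaCl, 10 mM HEPES), 50 μM for 30 min; time course up to 3 h; 50–5000 μM for 3 h. Gly-Sar (1, 20 mM) competition expressed as % of uptake without Gly-Sar. Mean ± SEM, 8–13 experiments.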

Data set [6] has as its system Caco-2 cells. As to the kind of experiment: Intracellular accumulation into Caco-2 cells after transport study. Type of data set: in vitro ADME, Human. Conditions: Caco-2 cell lysate after 2 h transport study with the prodrug. (In general: Passage across Caco-2 layers is used to estimate intestinal permeability.)
Data set [7] deals with Wild-type mice intestinal tissue homogenates. The settings on record: mouse, tissue homogenate, pH 6.
Data set [8] relates to BPHL knock-out mice intestinal tissue homogenates. Conditions: mouse, tissue homogenate, pH 6.
Data set [9] can be described thus: Chemical stability in buffers at 37 °C.
In data set [10] the test system is Caco-2 cell monolayers. The data set can be described thus: Transepithelial transport across Caco-2 cell monolayers. The settings on record: AP-BL.
Data set [11] relates to mouse jejunum. As to the kind of experiment: In situ single-pass intestinal perfusion. The settings on record: mouse proximal jejunum, 0.1 mM, pH 6.0.
Data set [12] in a line: In situ single-pass intestinal perfusion. Conditions: male, BALB/c, mouse, other: in situ single-pass intestinal (jejunal) perfusion, pH 6.
The conditions of data set [13]: given as the ethyl ester prodrug oseltamivir; cited from earlier work.
The nature of data set [14]: in vitro. The settings on record: male, mouse, tissue homogenate, pH 6.
Data set [15] in a line: in vitro. The settings on record: male, BPHL knock-out, mouse, tissue homogenate, pH 6.

pepsin, sequence (P00791 60-385): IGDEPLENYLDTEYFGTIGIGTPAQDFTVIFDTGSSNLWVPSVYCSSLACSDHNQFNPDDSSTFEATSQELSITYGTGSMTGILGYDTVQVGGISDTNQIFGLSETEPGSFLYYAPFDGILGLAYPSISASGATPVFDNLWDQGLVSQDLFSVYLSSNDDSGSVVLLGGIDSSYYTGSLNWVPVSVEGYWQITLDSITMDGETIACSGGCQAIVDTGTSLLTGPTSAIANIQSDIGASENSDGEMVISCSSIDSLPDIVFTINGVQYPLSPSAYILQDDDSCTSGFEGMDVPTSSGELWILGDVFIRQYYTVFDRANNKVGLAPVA

For the compound `CCC(CC)O[C@@H]1C=C(C(=O)O)C[C@H](NC(=N)N)[C@H]1NC(C)=O` [GOC], the “Half-life (t1/2)” value in data set [1], in [2] (pH 4.5 Acetate buffer with pancreatin), in [2] (pH 5.5 Acetate buffer with pancreatin), in data set [2] (pH 6.0 MES buffer with pancreatin), in data set [2] (pH 6.8 SIF with pancreatin) and in [3] was “stable ^b” throughout. For the same compound, the “Half-life (t1/2)” value was “stable ^b” in data set [4]; “stable ^b” in [7]; “stable ^b” in data set [8]; “stable ^b” in data set [9] (pH 1.2 SGF without pepsin, 0.2 mM, stable = no decrease in area by HPLC after 2 h); “stable ^b” in data set [9] (pH 4.5 Acetate buffer); “stable ^b” in data set [9] (pH 5.5 Acetate buffer). In addition, the “Half-life (t1/2)” value in data set [9] (pH 6.0 MES buffer) and in data set [9] (pH 7.4 Phosphate buffer) was “stable ^b” each time. For the same compound, the “Uptake in hPEPT1 cRNA-injected oocytes versus water-injected control oocytes” value in [5] is “no increase in uptake”. Also, the “Amount in cells (share of accumulated species after GOC-ISP-Val transport study)” value in [6] turned out to be 49.2%. In addition, the “Apparent permeability (Papp)” value in data set [10] (apical pH 6.0 / basolateral pH 7.4, 37 °C) is 7.98±4.61 x 10^−7 cm/s. Moreover, the “Effective permeability (Peff)” value in data set [11] is on record as “approximately zero”.
For `COCCc1ccc(OCC(O)CNC(C)C)cc1` (centres unmarked) [metoprolol], in data set [10] (0.2 mM), the “Papp relative to that of the prodrug GOC-ISP-Val” value came to 1.7 times higher. Besides, in data set [12], the Papp (in general, a coefficient for how fast a substance crosses the barrier) at 1.5 h, 0.1 mM was 53.8 ± 16.8 ×10⁻⁶ cm/s.
As to `CCC(CC)O[C@@H]1C=C(C(=O)O)C[C@H](N)[C@H]1NC(C)=O` [oseltamivir carboxylate], in data set [13], the Oral bioavailability entry is “about 80%”.
Consider `CC(C)[C@H](N)C(=O)OCCOCn1cnc2c(=O)[nH]c(N)nc21` [valacyclovir], for which the half-life (commonly how long it takes for the measured level to halve) is 1.58 h in [14] and 3.12 h in [15].
